Screening results (PubChem)
In the library only some 11% were active in any assay of this set; here they are far more common.
SF-1 act: activators of human nuclear receptor SF-1; AID 522; 65,000 tested, 1.9% active; activation, % at 10 µM; Q13285; CHO-K1 Gal4-SF-1 LBD luciferase reporter; % increase over DMSO SF-1-specific signal;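 active means activation above the mean activation of all tested compounds plus 3 SD, cut at about 50% in these data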
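Material: CHO-K1 cells with Gal4–hSF-1 LBD chimera plus Gal4-driven luciferase / Input: 4,000 CHO-K1 cells per well / Incubation: compound exposure 20 h at 37 °C / Signal: luminescence read 15 min after SteadyLite luciferase reagent, after room-temperature equilibration / Read-out: percent activation versus DMSO / Benchmarks: DMSO negative control and −SF1 background wells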
M1 agonist: agonists of M1 muscarinic receptor | 64,000 tested, 3% active | B-score at 10 µM | CHO-M1 cells, Fluo-4 calcium fluorescence, agonist mode; active compounds read high;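 active means fluorescence rise, raw or as B-score row- and column-corrected plate score, outside the 99.7% band of its plate's samples, either direction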
Htt clearance: mutant huntingtin protein clearance; HeLa Exon1htt(103Q)mCFP, aggregate imaging; zero = plate's median compound well; inhibition, % at 1.5 µM; 47,000 tested, 0.42% active;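 active means inhibition of aggregate fluorescence above about 70%, also judged a hit by eye on the cell image, limit read from the data, passing the limit was not always enough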;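 further: cells exposed to compound for three days before fixation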
D1 allo mod: allosterically modulates the human D1 dopamine receptor; P21728; HEK293 D1, CRE-luciferase, dopamine EC30 potentiation; actives deviate in either direction; B-score at 10 µM; 58,000 tested, 5.9% active; AID 641;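 active means luminescence count or its row- and column-corrected plate score outside the 99.7% band of the plate's sample wells, on either side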
Target sequence (P21728 whole entry, looked up): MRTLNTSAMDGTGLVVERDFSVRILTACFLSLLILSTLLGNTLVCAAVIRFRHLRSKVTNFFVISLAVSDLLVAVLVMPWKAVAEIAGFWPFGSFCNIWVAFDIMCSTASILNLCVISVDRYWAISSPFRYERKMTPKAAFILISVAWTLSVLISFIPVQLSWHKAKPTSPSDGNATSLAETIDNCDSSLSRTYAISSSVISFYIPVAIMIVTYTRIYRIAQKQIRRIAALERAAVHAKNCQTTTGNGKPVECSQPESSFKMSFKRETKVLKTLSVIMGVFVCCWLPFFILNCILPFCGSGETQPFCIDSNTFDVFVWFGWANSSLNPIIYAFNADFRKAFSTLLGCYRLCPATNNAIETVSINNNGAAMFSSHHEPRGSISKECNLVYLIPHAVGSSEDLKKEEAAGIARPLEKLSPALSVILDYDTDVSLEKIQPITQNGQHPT
M1 antag: blocks the rat M1 muscarinic receptor response to acetylcholine; CHO-M1 cells, Fluo-4 calcium, ACh EC80 antagonist mode; active compounds read low; B-score at 10 µM; P08482; 64,000 tested, 3.4% active;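 active means calcium fluorescence response, raw or row-and-column corrected B-score, differing from the plate sample mean either way at a set confidence level, mostly lower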
RORa activator: activates the human nuclear receptor RORA; P35398; CHO-K1 Gal4-RORA LBD luciferase reporter, luminescence; percent increase over mock-subtracted basal signal; activation, % at 10 µM; 65,000 tested, 1.5% active; AID 560;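 active means activation above the mean of all tested compounds plus 3 SD, cut at about 49% in these data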;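 further: 0% = DMSO-treated RORA cells and 100% = added signal equal to DMSO minus mock-transfected cells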
D1 PAM confirm: D1 receptor (human) allosteric modulation, confirmed. luminescence at 10 µM. AID 642. 2,200 tested, 88% active. shares compounds with D1 allo mod. HEK293 D1 CRE-luciferase, dopamine EC30 potentiation; active compounds read high;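 active means luminescence in either of two replicates above the same-plate mean plus 3 SD of the low-dose dopamine control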
D1 ag no DA: activates D1 CRE-luciferase signal without dopamine present; shares compounds with D1 allo mod; HEK293 D1 CRE-luciferase, luminescence, no dopamine; active compounds read high; luminescence at 10 µM; 1,900 tested, 0.8% active; AID 646; in the data active means luminescence above about 3900
Isoprot counter: alters isoproterenol CRE-luciferase response in HEK293 cells; calls only at 10 µM; shares compounds with D1 allo mod; 2,200 tested, 63% active; HEK293 D1 CRE-luciferase, isoproterenol EC30 counter-screen; AID 647;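 active means luminescence in either replicate above plate mean of wells with a partly effective reference agonist dose plus 3 SD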;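 further: isoproterenol raises cAMP through native beta-adrenoceptor Gs so signal bypasses D1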
Numbers without * were called inactive.

Screening Cc1ccc(Cn2c(N3CCCCCC3)nc3c2c(=O)[nH]c(=O)n3C)cc1 returned SF-1 act -1.1, M1 agonist -0.447, Htt clearance -5.8, D1 allo mod 3.1*, M1 antag -0.145, RORa activator -2.7, D1 PAM confirm 9560*, D1 ag no DA 1668 and Isoprot counter active.
For c1ccc2c(c1)oc1c(Nc3ccc4c(c3)OCO4)ncnc12 the results were SF-1 act 92.4*, M1 agonist 0.499, Htt clearance -53.5, D1 allo mod 3.08*, M1 antag 0.191, RORa activator 83.3*, D1 PAM confirm 6592* and Isoprot counter active.
Screening CCCN1CCC(N2CCN(c3ccccc3OC)CC2)CC1 returned SF-1 act 22.8, D1 allo mod 0.868 and RORa activator 2.6.
`COC(=O)Nc1ccc(S(=O)(=O)N2CCCCCC2)cc1` gave SF-1 act 3.0, M1 agonist -0.0179, M1 antag 0.0469 and RORa activator -3.3.
`CCOC(=O)C1CCCN(c2nc3ccccc3nc2C(C#N)C(=O)OCC)C1` (configuration not stated) gave SF-1 act -9.7, M1 agonist 0.814, D1 allo mod 2.95*, M1 antag -0.719, RORa activator -0.6, D1 PAM confirm 8656*, D1 ag no DA 1548 and Isoprot counter inactive.
For CCN(CC)Cc1c(O)ccc2occ(C(=O)c3ccc(OC)cc3)c12 the results were Htt clearance 52.7.
For Cc1cc(=O)oc2cc(OCC(=O)NCCc3nc4ccccc4[nH]3)ccc12 the results were SF-1 act 6.5, M1 agonist -0.0404, Htt clearance 13.2, D1 allo mod 3.22*, M1 antag -0.0595, RORa activator -0.7, D1 PAM confirm 6860*, D1 ag no DA 1464 and Isoprot counter inactive.
For Cc1nc2ccccc2c(=O)n1NCc1cccs1 the results were SF-1 act 5.2, M1 agonist 0.87, Htt clearance -29.5, M1 antag -0.349 and RORa activator 6.5.
For CCn1cc(C(=O)O)c(=O)c2cnc(N3CCN(C(=O)Nc4cccc5ccccc45)CC3)nc21 the results were SF-1 act -0.3, M1 agonist 0.0737, D1 allo mod 0.318, M1 antag 0.219 and RORa activator -29.6.
For O=C(OCn1nnc2ccccc2c1=O)C1CCN(S(=O)(=O)c2cccs2)CC1 the results were SF-1 act -10.1, M1 agonist 0.0225, D1 allo mod 4*, M1 antag -0.00943, RORa activator 27.7, D1 PAM confirm 11392*, D1 ag no DA 1780 and Isoprot counter inactive.
For Clc1ccccc1-c1nnc2sc(-c3cccs3)nn12 the results were SF-1 act -25.4, M1 agonist -0.0913, D1 allo mod 10.7*, M1 antag -0.0516, RORa activator -10.4, D1 PAM confirm 14324*, D1 ag no DA 1788 and Isoprot counter active.
Cc1cc(C)nc(NS(=O)(=O)c2ccc(N3C(=O)C4CC=C(Cl)CC4C3=O)cc2)n1 (configuration not stated) was read as SF-1 act 6.6, M1 agonist -0.155, Htt clearance -56.6, D1 allo mod -0.59, M1 antag 0.551 and RORa activator 10.3.
`CCN1CCN(CC(=O)Nc2cccc(C)c2C)C(=O)C1=O` gave SF-1 act 10.0, M1 agonist 0.521, D1 allo mod -0.0321, M1 antag 0.451 and RORa activator 15.5.
For CC12CC(c3ccccc3O1)C(C(=O)N1CCOCC1)C(=O)N2 (configuration not stated) the results were SF-1 act -10.4, M1 agonist -0.0136, D1 allo mod 3.3*, M1 antag -0.194, RORa activator 5.7, D1 PAM confirm 4036, D1 ag no DA 1440 and Isoprot counter inactive.
Screening CCOC(=O)N1CCN(C(=O)CCCn2c(=O)[nH]c3ccccc3c2=O)CC1 returned SF-1 act -14.3, M1 agonist -1.12, Htt clearance 5.2, D1 allo mod -0.882, M1 antag 0.0254 and RORa activator -8.6.
For CC(C)c1ccc(-c2nc(N3CCCCC3)[nH]c(=O)c2C#N)cc1 the results were SF-1 act -6.2, M1 agonist 0.553, D1 allo mod 5.54*, M1 antag 0.428, RORa activator -2.1, D1 PAM confirm 19464*, D1 ag no DA 1772 and Isoprot counter inactive.
For Cc1cc(C)n(-c2nc(NCc3cccnc3)c3c4c(sc3n2)COC(C)(C)C4)n1 the results were SF-1 act -0.7, M1 agonist 1.1, Htt clearance -47.1, D1 allo mod 3.01*, M1 antag -0.748, RORa activator -2.6, D1 PAM confirm 14976*, D1 ag no DA 1540 and Isoprot counter active.
Screening CSC1=C(C#N)C(c2ccccc2Cl)C(C(C)=O)=C(C)N1 (configuration not stated) returned Htt clearance 5.9.
For Cn1c(=O)[nH]c(=O)c2c1nc(N1CCCCCC1)n2CCCSc1nc2ccccc2o1 the results were SF-1 act -6.1, M1 agonist 1.3, Htt clearance 15.2, D1 allo mod 7.31*, M1 antag -0.376, RORa activator -8.7, D1 PAM confirm 7696*, D1 ag no DA 1592 and Isoprot counter active.
Cc1nc(-c2ccccc2O)n(S(=O)(=O)N(C)C)n1 was read as SF-1 act 12.4, M1 agonist -1.3, Htt clearance -6.0, D1 allo mod 5.53*, M1 antag -1.53, RORa activator -2.6, D1 PAM confirm 8136*, D1 ag no DA 1504 and Isoprot counter active.
For COc1ccc(OC)c(NC(=O)CN(c2ccc(C(C)C)cc2)S(=O)(=O)c2c(C)noc2C)c1 the results were SF-1 act -20.6, M1 agonist 0.0184, D1 allo mod -0.039, M1 antag 0.173 and RORa activator 9.4.
For CCn1cc(C(=O)OCC(=O)NCc2ccc3c(c2)OCO3)c(=O)c2ccc(C)nc21 the results were SF-1 act 1.3, M1 agonist 0.563, D1 allo mod 2.72*, M1 antag -1.29, RORa activator -6.2, D1 PAM confirm 8368*, D1 ag no DA 1576 and Isoprot counter active.
